Holding throughout (type): functional
For experiment [1], the system named is Malme-3M. The experiment is described as follows: In vitro inhibitory activity against melanoma MALME-3M cancer cell line. To be noted: Homo sapiens. Put shortly: (§1)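 Tested in the National Cancer Institute's in vitro disease-oriented tumor cell line screen. Dose-response curves were recorded for each cell line, and values are reported as log GI50, the compound concentration that inhibits cell growth by 50%.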

Experiment [2] relates to K562. The experiment is described as follows: In vitro inhibitory activity against leukemia K-562 cancer cell line. The following applies: Homo sapiens. Put shortly: as §1
For experiment [3], the system named is IGROV-1. The experiment is described as follows: In vitro inhibitory activity against ovarain IGROV1 cancer cell line. The following applies: Homo sapiens. Put shortly: as §1
Experiment [4] concerns SF-539. The experiment is described as follows: In vitro inhibitory activity against CNS SF-539 cancer cell line. The following applies: Homo sapiens. Put shortly:
as §1

The test system of experiment [5] is NCI-H522. The experiment is described as follows: In vitro inhibitory activity against non small lung […]H522 cancer cell line. The following applies: Homo sapiens. Put shortly: as §1
The subject of experiment [6] is RXF 393. The experiment is described as follows: In vitro inhibitory activity against renal RXF-393 cancer cell line. To be noted: Homo sapiens. Put shortly: as §1
For experiment [7], the system named is OVCAR-3. The experiment is described as follows: In vitro inhibitory activity against ovarain OVCAR-3 cancer cell line. To be noted: Homo sapiens. Put shortly:
as §1

Experiment [8] deals with HCT-116. The experiment is described as follows: In vitro inhibitory activity against colon HCT116 cancer cell line. The following applies: Homo sapiens. Put shortly: as §1
Experiment [9] is described as follows: In vitro inhibitory activity against small cell lung DMS 114 cancer cell line. The following applies: Homo sapiens, Cancer cell lines. Put shortly: as §1
In experiment [10] the test system is COLO 205. The experiment is described as follows: In vitro inhibitory activity against colon COLO-205 cancer cell line. To be noted: Homo sapiens. Put shortly: as §1
For experiment [11], the system named is U-251. The experiment is described as follows: In vitro inhibitory activity against CNS U-251 cancer cell line. To be noted: Homo sapiens. Put shortly: as §1
Experiment [12] concerns ACHN. The experiment is described as follows: In vitro inhibitory activity against renal ACHN cancer cell line. To be noted: Homo sapiens. Put shortly: as §1
Experiment [13] is described as follows: In vitro inhibitory activity against small cell lung DMS 273 cancer cell line. To be noted: Homo sapiens, Cancer cell lines. Put shortly:
as §1

For experiment [14], the system named is HL-60. The experiment is described as follows: In vitro inhibitory activity against leukemia HL-60(TB) cancer cell line. To be noted: Homo sapiens. Put shortly:
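Tested in the NCI in vitro disease-oriented human tumour cell line screen. Growth inhibition was read from dose-response curves and reported as log GI50, the compound concentration that inhibits cell growth by 50%.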

Experiment [15] has as its system UACC-62. The experiment is described as follows: In vitro inhibitory activity against melanoma UACC-62 cancer cell line. To be noted: Homo sapiens. Put shortly:
as §1

Experiment [16] concerns HOP-92. The experiment is described as follows: In vitro inhibitory activity against non small lung HOP-92 cancer cell line. The following applies: Homo sapiens. Put shortly:
as §1

For experiment [17], the system named is MCF7. The experiment is described as follows: In vitro inhibitory activity against breast MCF-7 cancer cell line. To be noted: Homo sapiens. Put shortly: as §1
Experiment [18] deals with PC-3. The experiment is described as follows: In vitro inhibitory activity against prostate PC-3 cancer cell line. To be noted: Homo sapiens. Put shortly: as §1
Experiment [19] deals with DU-145. The experiment is described as follows: In vitro inhibitory activity against prostate DU-145 cancer cell line. The following applies: Homo sapiens. Put shortly: as §1
The test system of experiment [20] is MDA-N. The experiment is described as follows: In vitro inhibitory activity against breast MDA-N cancer cell line. The following applies: Homo sapiens. Put shortly:
as §1

We go through three molecules from ChEMBL document CHEMBL1129540, “Synthesis and cytotoxicity of 1,2-disubstituted naphth[2,3-d]imidazole-4,9-diones and related compounds” (1996).

One may read the GI50 as the concentration that inhibits growth by half. A lower GI50 goes with greater sensitivity of the cells.

As for `O=C(Cc1ccccc1F)NC1=C(Cl)C(=O)c2ccccc2C1=O`, the 50% growth inhibitory concentration (GI50) in experiment [1] was 1700 nM; in [2], 295 nM; in experiment [3], 676 nM; in experiment [4] it was 240 nM; in experiment [5] it was 214 nM; in experiment [6], 166 nM. The GI50 in experiment [7] is 933 nM; in [8], 427 nM; in experiment [9], 174 nM; in experiment [10], 1910 nM; in experiment [11], 331 nM; in [12] it was 479 nM. The GI50 in experiment [13] was 1290 nM; in experiment [14], 282 nM; in experiment [15], 331 nM; in experiment [16], 1100 nM.

As for `CC/N=C1/C(=O)c2ccccc2C(O)=C1NC(=O)c1cc(OC)cc(OC)c1`, the concentration for 50% growth inhibition (GI50) in experiment [1] is 776 nM; in experiment [2], 490 nM; in experiment [3], 1550 nM; in [4], 1910 nM; in experiment [5] it was 372 nM; in experiment [6], 324 nM. The 50% growth inhibitory concentration (GI50) in [7] is 525 nM; in [17], 372 nM; in experiment [8], 417 nM; in experiment [10] it was 3470 nM; in [11], 525 nM; in [18], 380 nM. Besides, the concentration for 50% growth inhibition (GI50) is 977 nM in [12]; 407 nM in experiment [14]; 355 nM in experiment [15]; 2690 nM in [19]; 120 nM in [20]; 1120 nM in experiment [16].

`CCn1c(C)nc2c1C(=O)c1ccccc1C2=O`: the 50% growth inhibitory concentration (GI50) is 2510 nM in experiment [1]; 1660 nM in [2]; 2040 nM in experiment [3]; 2690 nM in [4]; 240 nM in [5]; 27500 nM in experiment [6]. For the same molecule, the concentration for 50% growth inhibition (GI50) in experiment [7] is 50.1 nM; in experiment [17], 676 nM; in experiment [8] it was 1230 nM; in experiment [9] it was 275 nM; in [10], 355 nM; in [11], 1910 nM. In addition, the GI50 in experiment [13] was 1660 nM; in experiment [14] it was 16600 nM; in experiment [15] it was 4900 nM; in [16], 1620 nM.
